Measurements reported in ChEMBL document CHEMBL5380838, “Novel Aryl Sulfonamide Derivatives as NLRP3 Inflammasome Inhibitors for the Potential Treatment of Cancer” (J Med Chem, 2023).
Activity calls are given as the source filed them. The calls are words filed in the database; no cut-off is given here.

Legend:
[1] = Metabolic stability in mouse liver microsomes assessed as intrinsic clearance measured per mg protein at 1 uM measured upto 60 mins by LC-MS/MS analysis; type: ADME, Microsome; conditions: read-out: CLH
How it was run: (§1)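 Pooled human or CD-1 male mouse liver microsomes at 0.5 mg/mL with test compound 1 µM in 50 mM phosphate pH 7.4 and 3 mM MgCl2, preincubated 10 min at 37 °C. Percent parent remaining vs 0 min measured by LC-MS/MS. Cli = k/microsomal conc. × 1000; mean ± SD, n = 2.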

[2] = Metabolic stability in mouse liver microsomes assessed as half life measured per mg protein at 1 uM measured upto 60 mins by LC-MS/MS analysis; type: ADME, Microsome; how it was run: as §1
[3] = Metabolic stability in human liver microsomes assessed as intrinsic clearance measured per mg protein at 1 uM measured upto 60 mins by LC-MS/MS analysis; type: ADME, Microsome; conditions: read-out: CLH; how it was run: as §1
[4] = Metabolic stability in human liver microsomes assessed as half life measured per mg protein at 1 uM measured upto 60 mins by LC-MS/MS analysis; type: ADME, Microsome; how it was run: as §1
[5] = biological target: NACHT, LRR and PYD domains-containing protein 3 (Mus musculus) (UniProt Q8R4B8); test: Inhibition of NLRP3 inflammasome activation in LPS-treated mouse BMDM cells assessed as inhibition of Bz-ATP-stimulated IL-1beta release at 1 uM incubated for 30 mins followed by Bz-ATP stimulation for 30 mins by ELISA method; type: cell-based; conditions: time 60.0 min
How it was run: (§2)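 Mouse BMDMs, C57BL/6 bone marrow cells differentiated 7 days with M-CSF 10 ng/mL, seeded 5 × 10^5/well. Primed with LPS 1 µg/mL for 2 h, then compound 1 µM in serum-free medium for 30 min, then Bz-ATP 100 µM for 30 min. Supernatant IL-1β by ELISA in pg/mL and as percent inhibition. Mean ± SEM of three independent experiments in triplicate.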

[6] = biological target: NACHT, LRR and PYD domains-containing protein 3 (Mus musculus) (UniProt Q8R4B8); test: Inhibition of NLRP3 inflammasome activation in LPS-treated mouse BMDM cells assessed as Bz-ATP-stimulated IL-1beta level at 1 uM incubated for 30 mins followed by Bz-ATP stimulation for 30 mins by ELISA method; type: cell-based; conditions: time 60.0 min; how it was run: as §2
[7] = biological target: NACHT, LRR and PYD domains-containing protein 3 (Mus musculus) (UniProt Q8R4B8); test: Inhibition of NLRP3 inflammasome activation in LPS-treated mouse BMDM cells assessed as inhibition of Bz-ATP-stimulated IL-1beta release at 1 uM incubated for 30 mins followed by Bz-ATP stimulation for 30 mins by ELISA method relative to control; type: cell-based; conditions: time 60.0 min; how it was run: as §2

Chain of NACHT, LRR and PYD domains-containing protein 3 (Mus musculus) (Q8R4B8 whole entry, the tested form may be a part): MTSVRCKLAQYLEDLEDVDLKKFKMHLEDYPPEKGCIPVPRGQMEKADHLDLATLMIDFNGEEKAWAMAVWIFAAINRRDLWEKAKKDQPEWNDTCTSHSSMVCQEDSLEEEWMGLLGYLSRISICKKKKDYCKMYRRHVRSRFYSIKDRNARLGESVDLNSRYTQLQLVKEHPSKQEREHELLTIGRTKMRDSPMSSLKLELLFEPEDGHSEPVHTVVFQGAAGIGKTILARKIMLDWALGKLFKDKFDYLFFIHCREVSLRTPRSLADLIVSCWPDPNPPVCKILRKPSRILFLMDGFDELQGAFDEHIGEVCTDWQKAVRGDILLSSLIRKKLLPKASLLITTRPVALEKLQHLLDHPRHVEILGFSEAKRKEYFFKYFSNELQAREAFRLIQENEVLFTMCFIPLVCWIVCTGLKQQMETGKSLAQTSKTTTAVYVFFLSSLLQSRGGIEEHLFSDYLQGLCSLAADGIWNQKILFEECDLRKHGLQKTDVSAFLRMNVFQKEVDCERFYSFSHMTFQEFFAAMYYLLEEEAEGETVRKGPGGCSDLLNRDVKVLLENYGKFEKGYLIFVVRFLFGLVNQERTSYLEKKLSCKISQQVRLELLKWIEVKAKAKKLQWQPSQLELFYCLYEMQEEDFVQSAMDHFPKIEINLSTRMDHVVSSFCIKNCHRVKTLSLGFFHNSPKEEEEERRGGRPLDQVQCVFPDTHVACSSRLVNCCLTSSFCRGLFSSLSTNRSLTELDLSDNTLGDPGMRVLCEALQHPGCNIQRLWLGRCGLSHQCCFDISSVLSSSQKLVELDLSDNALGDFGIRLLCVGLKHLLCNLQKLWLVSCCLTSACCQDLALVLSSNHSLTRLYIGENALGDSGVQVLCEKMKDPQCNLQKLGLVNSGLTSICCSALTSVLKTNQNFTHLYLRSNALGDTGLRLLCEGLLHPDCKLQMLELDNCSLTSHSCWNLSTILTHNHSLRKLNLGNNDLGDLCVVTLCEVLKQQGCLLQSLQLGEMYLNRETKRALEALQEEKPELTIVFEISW

| Activity [6] [pg/mL] | inhibition [7] [%] | Compound | also measured |
| --- | --- | --- | --- |
|  |  | CCOc1ccc2ccc(=O)oc2c1 | microsomal CLint at 1 µM [1]: 422 µL/min/mg; half-life at 1 µM [2]: 3.3 min; microsomal CLint at 1 µM [3]: 168 µL/min/mg; half-life at 1 µM [4]: 8.3 min |
| 348 |  | Nc1ccc(S(=O)(=O)NCC(=O)Nc2c3c(cc4c2CCC4)CCC3)cc1 | inhibition [5]: inactive |
| 131 | 53.7 | O=C(Nc1c2c(cc3c1CCC3)CCC2)[C@@H]1Cc2ccccc2CN1S(=O)(=O)c1ccc([N+](=O)[O-])cc1 |  |
| 203 | 28.4 | NCCCC[C@H](NS(=O)(=O)c1ccc(N)cc1)C(=O)Nc1c2c(cc3c1CCC3)CCC2 |  |
| 349 |  | C[C@H](NS(=O)(=O)c1ccc([N+](=O)[O-])cc1)C(=O)Nc1c2c(cc3c1CCC3)CCC2 | inhibition [5]: inactive |
| 220 | 22.3 | Nc1ccc(S(=O)(=O)NCCC(=O)Nc2c3c(cc4c2CCC4)CCC3)cc1 |  |
| 165 | 41.6 | Nc1ccc(S(=O)(=O)N2CCC[C@H]2C(=O)Nc2c3c(cc4c2CCC4)CCC3)cc1 |  |
| 237 | 16.1 | Nc1ccc(S(=O)(=O)N[C@H](C(=O)Nc2c3c(cc4c2CCC4)CCC3)c2ccccc2)cc1 |  |
| 156 | 44.8 | O=C(Nc1c2c(cc3c1CCC3)CCC2)[C@H](CNS(=O)(=O)c1ccc([N+](=O)[O-])cc1)c1ccccc1 |  |
| 210 | 25.7 | O=C(Nc1c2c(cc3c1CCC3)CCC2)[C@@H]1CCCN1S(=O)(=O)c1ccc([N+](=O)[O-])cc1 |  |
| 143 | 49.5 | O=C(Nc1c2c(cc3c1CCC3)CCC2)[C@@H](Cc1ccccc1)NS(=O)(=O)c1ccc([N+](=O)[O-])cc1 |  |
| 149 | 47.5 | NCCCC[C@H](NS(=O)(=O)c1ccc([N+](=O)[O-])cc1)C(=O)Nc1c2c(cc3c1CCC3)CCC2 |  |
| 344 |  | O=C(CNS(=O)(=O)c1ccc([N+](=O)[O-])cc1)Nc1c2c(cc3c1CCC3)CCC2 | inhibition [5]: inactive |
|  | 25.1 | CC(C)[C@@H](NS(=O)(=O)c1ccc(N)cc1)C(=O)Nc1c2c(cc3c1CCC3)CCC2 |  |
| 180 | 36.5 | O=C(CCNS(=O)(=O)c1ccc([N+](=O)[O-])cc1)Nc1c2c(cc3c1CCC3)CCC2 |  |
| 135 | 52.4 | O=C(Nc1c2c(cc3c1CCC3)CCC2)[C@@H]1CCCCN1S(=O)(=O)c1ccc([N+](=O)[O-])cc1 |  |
|  | 34.7 | O=C(Nc1c2c(cc3c1CCC3)CCC2)[C@H](Cc1ccc(O)cc1)NS(=O)(=O)c1ccc([N+](=O)[O-])cc1 |  |
|  |  | CC(C)NCC(O)COc1cccc2ccccc12 (stereo not given) [PROPRANOLOL] | half-life at 1 µM [2]: 7.3 min; half-life at 1 µM [4]: 47 min |
| 211 | 25.4 | Nc1ccc(S(=O)(=O)N2CCCC[C@H]2C(=O)Nc2c3c(cc4c2CCC4)CCC3)cc1 |  |
| 227 | 19.8 | O=C(Nc1c2c(cc3c1CCC3)CCC2)[C@H](Cc1ccccc1)NS(=O)(=O)c1ccc([N+](=O)[O-])cc1 |  |
| 175 | 38 | Nc1ccc(S(=O)(=O)N[C@@H](Cc2ccccc2)C(=O)Nc2c3c(cc4c2CCC4)CCC3)cc1 |  |
|  | 17.3 | C[C@H](NS(=O)(=O)c1ccc(N)cc1)C(=O)Nc1c2c(cc3c1CCC3)CCC2 |  |
| 194 | 31.5 | CC(C)C[C@H](NS(=O)(=O)c1ccc(N)cc1)C(=O)Nc1c2c(cc3c1CCC3)CCC2 |  |
| 131 | 53.9 | CC(C)C[C@H](NS(=O)(=O)c1ccc([N+](=O)[O-])cc1)C(=O)Nc1c2c(cc3c1CCC3)CCC2 |  |
|  | 50.2 | CC(C)[C@H](NS(=O)(=O)c1ccc(N)cc1)C(=O)Nc1c2c(cc3c1CCC3)CCC2 |  |
| 152 | 46.4 | Nc1ccc(S(=O)(=O)N[C@H](Cc2ccccc2)C(=O)Nc2c3c(cc4c2CCC4)CCC3)cc1 |  |
